# Non-standard residues stand in square brackets, D forms with d. Residues, ends and D or L forms follow the SMILES beside them.
# Test system: not listed separately
# Assay: Evaluated for inhibition of ET-1 induced Calcium channel [Ca+2]i in CHO-K1 cells transfected with the rat ETA-expression plasmid DNA
# Assay type: functional, cell-based
# Procedure, shortened: (§1)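 Rat ETA receptor plasmid transfected into CHO-K1 cells by lipofection. Cells preloaded with fura-2 AM, then stimulated with ET-1 at 10^-7 M. The rise in [Ca2+]i was read ratiometrically, with excitation at 340/380 nm and emission at 510 nm. The ET-1 response alone was set as 100%, and inhibition by compounds is expressed relative to it.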
row,SMILES,IC50
1,CC1(c2ccc(O)cc2)c2cc(C(=O)O)sc2C(=O)c2c1c1ccccc1n2Cc1ccccc1 (configuration not stated),~10 nM

# Test system: not listed separately
# Assay: Evaluated for inhibition of ET-1 induced Calcium channel [Ca+2]i in CHO-K1 cells transfected with the rat ETA-expression plasmid DNA at 10 nM
# Assay type: functional
# Procedure, shortened: as §1
row,SMILES,inhibition at 0.01 µM
1,CCCOc1ccc2c(c1)[C@@H](c1ccc(OC)cc1OCC(=O)O)[C@H](C(=O)O)[C@H]2c1ccc2c(c1)OCO2 [SB-209670],~85%

# Test system: not listed separately
# Assay: Evaluated for inhibition of ET-1 induced Calcium channel [Ca+2]i in CHO-K1 cells transfected with the rat ETA-expression plasmid DNA at 10E-6M
# Assay type: functional
# Procedure, shortened: as §1
row,SMILES,inhibition at 1 µM
1,Cn1c2c(c3ccccc31)C(C)(c1ccc(OCCCC(=O)O)cc1)c1cc(C(=O)O)sc1C2=O (configuration not stated),> 75%
2,CC(C)C[C@@H]1NC(=O)[C@@H](C(C)C)NC(=O)[C@@H]2CCCN2C(=O)[C@@H](CC(=O)O)NC(=O)[C@@H](Cc2c[nH]c3ccccc23)NC1=O [BQ-123] (cyclo(L[dW][dD]P[dV])),~60%
3,CC1(c2ccc(O)cc2)c2cc(C(=O)O)sc2C(=O)c2c1c1ccccc1n2Cc1ccccc1 (configuration not stated),> 75%
4,Cn1c2c(c3ccccc31)C(C)(c1ccc(OCC(=O)O)cc1)c1cc(C(=O)O)sc1C2=O (configuration not stated),> 75%
5,Cn1c2c(c3ccccc31)C(C)(c1cccc(CCCC(=O)O)c1)c1cc(C(=O)O)sc1C2=O (configuration not stated),> 75%
6,Cn1c2c(c3ccccc31)C(C)(c1cccc(CC(=O)O)c1)c1cc(C(=O)O)sc1C2=O (configuration not stated),> 75%

# Test system: CHO-K1
# Assay: Evaluated for inhibition of ET-1 induced Calcium channel [Ca+2]i in CHO-K1 cells transfected with the rat ETA-expression plasmid DNA at 10E-6M; Low inhibition
# Assay type: functional, cell-based
# Procedure, shortened: as §1
row,SMILES,inhibition
1,COc1ccc(C2(C)c3cc(C(=O)O)sc3C(=O)c3c2c2ccccc2n3Cc2ccccc2)cc1 (configuration not stated),Weak inhibition
2,CC1(c2ccccc2)c2cc(C(=O)O)sc2C(=O)c2c1c1ccccc1n2Cc1ccc(O)cc1 (configuration not stated),Weak inhibition
3,COc1ccc(Cn2c3c(c4ccccc42)C(C)(c2ccccc2)c2cc(C(=O)O)sc2C3=O)cc1 (configuration not stated),Weak inhibition
4,CC1(c2cccc(CC(=O)O)c2)c2cc(C(=O)O)sc2C(=O)c2c1c1ccccc1n2Cc1ccccc1 (configuration not stated),Weak inhibition
5,COc1cccc(C2(C)c3cc(C(=O)O)sc3C(=O)c3c2c2ccccc2n3Cc2ccccc2)c1 (configuration not stated),Weak inhibition
6,CC1(c2ccccc2)c2cc(C(=O)O)sc2C(=O)c2c1c1ccccc1n2Cc1ccc(OCC(=O)O)cc1 (configuration not stated),Weak inhibition

# Test system: not listed separately
# Assay: Evaluated for inhibition of ET-1 induced Calcium channel [Ca+2]i in CHO-K1 cells transfected with the rat ETA-expression plasmid DNA at 10E-6M; range- 50-70%
# Assay type: functional
# Procedure, shortened: as §1
row,SMILES,inhibition at 1 µM
1,CC1(c2ccc(OCC(=O)O)cc2)c2cc(C(=O)O)sc2C(=O)c2c1c1ccccc1n2Cc1ccccc1 (configuration not stated),< 70%
2,CC1(c2cccc(O)c2)c2cc(C(=O)O)sc2C(=O)c2c1c1ccccc1n2Cc1ccccc1 (configuration not stated),< 70%
3,COc1cccc(C2(C)c3cc(C(=O)O)sc3C(=O)c3c2c2ccccc2n3C)c1 (configuration not stated),< 70%

# — ChEMBL document CHEMBL1148428, “Carbazolothiophene-2-carboxylic acid derivatives as endothelin receptor antagonists” (Bioorg Med Chem Lett, 2004)
